In data set [1] the test system is MCF7. As to the kind of experiment: Induction of apoptosis in human MCF7 cells assessed as decrease in cell number at 10 uM after 48 hrs using propidium iodide staining by confocal microscopic analysis. The class given is functional, cell-based.
For data set [2], the system named is MDA-MB-231. The experiment in a line: Drug uptake in human MDA-MB-231 cell cytoplasm at 10 uM after 1 hr using propidium iodide staining by two-photon confocal microscopy. The class given is ADME, cell-based. As to conditions: mda-mb-231, 1 h. The method in brief:
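Cells (5 × 10^5) were treated with 10 µM compound for 1 h, PBS-washed and fixed in 4% formaldehyde. Nuclei were stained with propidium iodide for 5 min before mounting. Imaging used two-photon confocal microscopy, 63× oil, excitation 720 nm, emission 480–520 nm, with DIC for morphology.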

The species entered for data set [3] is Homo sapiens. As to the kind of experiment: Binding affinity to human breast cancer tissue at 10 uM after 1 hr by two-photon confocal microscopic analysis. The class given is functional. The essentials:
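Breast cancer tissue sections were dewaxed and rehydrated, then given epitope retrieval for 20 min at 100 °C. They were blocked with goat serum, exposed to 10 µM compound or dansyl ethylenediamine control for 1 h at room temperature, washed and mounted. Dansyl fluorescence was imaged.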

Data set [4] concerns MCF7. As to the kind of experiment: Induction of apoptosis in human MCF7 cells assessed as aberrant gross morphological changes at 10 uM after 48 hrs using propidium iodide staining by confocal microscopic analysis. The class given is functional, cell-based.
Data set [5] concerns MCF7. As to the kind of experiment: Induction of apoptosis in human MCF7 cells assessed as necrotic cells at 10 uM after 24 hrs using annexinV-propidium iodide staining by flow cytometry (reference value: 12.09%). The class given is functional.
Data set [6] has as its target Cyclin-dependent kinase 5/CDK5 activator 1 (Homo sapiens) (UniProt Q00535+Q15078). As to conditions: at 0.1 µM.
The test system of data set [7] is MDA-MB-231. The experiment in a line: Cell cycle arrest in human MDA-MB-231 cells assessed as accumulation at sup G1 phase at 5 to 10 uM after 24 hrs using propidium iodide staining by flow cytometry. The class given is functional, cell-based. The method in brief:
(§1)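 Asynchronous cells were treated with 5 or 10 µM compound or DMSO for 24 h (also 16 and 40 h). They were trypsinized, washed in PBS and fixed/permeabilized in 70% ethanol. Staining was with RNase and propidium iodide for 30 min in the dark at room temperature, followed by flow cytometry. Phase percentages are given minus DMSO control; mean of triplicates.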
Background: Flow cytometry measures light scatter and fluorescence of single cells or particles in a stream.

The subject of data set [8] is MCF7. The experiment in a line: Induction of apoptosis in human MCF7 cells assessed as early apoptotic cells at 10 uM after 24 hrs using annexinV-propidium iodide staining by flow cytometry (reference value: 4.24%). The class given is functional.
The test system of data set [9] is MDA-MB-231. The experiment in a line: Induction of apoptosis in human MDA-MB-231 cells assessed as aberrant gross morphological changes at 10 uM after 48 hrs using propidium iodide staining by confocal microscopic analysis. The class given is functional, cell-based.
Data set [10] concerns MDA-MB-231. As to the kind of experiment: Cell cycle arrest in human MDA-MB-231 cells assessed as accumulation at G2/M phase at 5 to 10 uM after 24 hrs using propidium iodide staining by flow cytometry. The class given is functional, cell-based. The method in brief: as §1
For data set [11], the system named is MDA-MB-231. The experiment in a line: Induction of apoptosis in human MDA-MB-231 cells assessed as induction of PARP cleavage at 10 uM after 48 hrs by Western blotting. The class given is functional, cell-based. The essentials: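 MDA-MB-231 cells were treated with vehicle or 10 µM compound for 48 h (and 72 h). Lysates were cleared and protein measured by BCA. Equal protein was run on 10% SDS–PAGE and transferred to PVDF, blocked in 5% milk overnight, and probed 2 h with anti-Bcl-2, Bax or PARP. HRP secondary was applied for 1 h, with ECL detection.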
Background: A western blot detects proteins with antibodies after separation by electrophoresis.

Data set [12] concerns the target CDK9/cyclin T1 (Homo sapiens) (UniProt O60563+P50750). As to the kind of experiment: Inhibition of at human CDK9/cyclin T1 at 0.1 uM after 40 mins relative to control. The class given is protein-complex assay. The method in brief:
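Radiometric screen at 100 nM compound against purified human CDK/cyclin (5–10 mU). Incubation 40 min at room temperature, stopped with phosphoric acid. Read by filtermat scintillation. Activity expressed as % of control, N = 2.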

The target of data set [13] is Cyclin-dependent kinase 1/cyclin B1 (Homo sapiens) (UniProt P06493+P14635). The following applies: at 0.1 µM.
Sequence of Cyclin-dependent kinase 1/cyclin B1 (Homo sapiens) (P06493 whole entry, looked up): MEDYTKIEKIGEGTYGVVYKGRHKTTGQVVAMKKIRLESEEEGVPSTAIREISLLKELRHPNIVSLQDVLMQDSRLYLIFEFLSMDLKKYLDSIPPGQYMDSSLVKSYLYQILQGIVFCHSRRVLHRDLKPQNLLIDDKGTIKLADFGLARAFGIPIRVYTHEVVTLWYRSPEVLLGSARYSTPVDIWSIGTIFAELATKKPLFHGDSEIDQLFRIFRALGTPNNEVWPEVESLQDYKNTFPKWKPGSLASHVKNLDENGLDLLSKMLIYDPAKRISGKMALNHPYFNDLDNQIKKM
Sequence of Cyclin-dependent kinase 1/cyclin B1 (Homo sapiens) (P14635 whole entry, looked up): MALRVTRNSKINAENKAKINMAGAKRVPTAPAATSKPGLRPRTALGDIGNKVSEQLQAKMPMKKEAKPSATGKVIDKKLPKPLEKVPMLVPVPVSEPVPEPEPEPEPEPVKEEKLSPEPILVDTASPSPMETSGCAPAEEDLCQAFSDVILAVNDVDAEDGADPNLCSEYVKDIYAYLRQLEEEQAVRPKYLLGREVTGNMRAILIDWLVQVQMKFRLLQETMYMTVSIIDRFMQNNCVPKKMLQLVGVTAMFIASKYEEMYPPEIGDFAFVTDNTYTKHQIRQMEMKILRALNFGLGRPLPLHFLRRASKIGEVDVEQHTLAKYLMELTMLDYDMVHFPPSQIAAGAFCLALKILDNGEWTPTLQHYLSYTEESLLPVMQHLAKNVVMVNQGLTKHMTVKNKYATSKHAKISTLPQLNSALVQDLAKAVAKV
The test system of data set [14] is MCF7. As to the kind of experiment: Induction of apoptosis in human MCF7 cells assessed as late apoptotic cells at 10 uM after 24 hrs using annexinV-propidium iodide staining by flow cytometry (reference value: 13.35%). The class given is functional.

Calls of active or inactive are those of the source. The calls are words filed in the database; no cut-off is given here.

Sequence of Cyclin-dependent kinase 5/CDK5 activator 1 (Homo sapiens) (Q00535 whole entry): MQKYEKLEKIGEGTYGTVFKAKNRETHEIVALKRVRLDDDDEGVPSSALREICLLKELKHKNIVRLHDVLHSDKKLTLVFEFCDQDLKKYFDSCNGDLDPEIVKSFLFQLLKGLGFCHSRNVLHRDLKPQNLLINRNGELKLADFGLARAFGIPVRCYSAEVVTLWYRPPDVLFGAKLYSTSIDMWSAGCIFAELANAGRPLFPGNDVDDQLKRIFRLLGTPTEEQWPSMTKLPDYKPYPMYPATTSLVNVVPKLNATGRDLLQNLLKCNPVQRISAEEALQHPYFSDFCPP
Sequence of Cyclin-dependent kinase 5/CDK5 activator 1 (Homo sapiens) (Q15078 99-307 partner limits assumed): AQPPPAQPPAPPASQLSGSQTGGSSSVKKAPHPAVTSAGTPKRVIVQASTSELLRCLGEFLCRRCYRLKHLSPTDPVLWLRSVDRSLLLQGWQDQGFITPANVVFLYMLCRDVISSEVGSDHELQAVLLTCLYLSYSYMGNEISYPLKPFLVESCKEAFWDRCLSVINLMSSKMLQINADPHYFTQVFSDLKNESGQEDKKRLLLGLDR

In general, inhibition refers to the drop in the measured response relative to a control, in per cent. Turning to `CC(C)[C@H](CO)Nc1nc(Nc2ccc(C(=O)NCCNS(=O)(=O)c3cccc4c(N(C)C)cccc34)c(Cl)c2)c2ncn(C(C)C)c2n1`, the outcome in data set [1], in data set [3], in data set [4], in [7], in data set [9] and in data set [10] was Active. In addition, in [11], the result was Active. Further, the Activity entry is “Active” in data set [2], 17.15% in data set [5], 10.53% in data set [8] and 23.47% in data set [14]. Further, the inhibition in data set [6] is 75%; in [12] it was 67%; in data set [13], 35%.
